Screening data (PubChem BioAssay)
A selection: hits, their analogues and other compounds. The true share with any hit is near 3.5%.
RGS4 pot: RGS4 potentiation or activation. HEK293 M3R/inducible RGS4, carbachol calcium flux Fluo4; active compounds read low. B-score at 10 µM. 0.92% of 310,000 active;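 active = B-score of the integrated calcium signal more than 4 SD below the library mean, with starting fluorescence not abnormally high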;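 note: negative B-score means reduced calcium response which marks RGS4 activation or potentiation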
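Assay system: HEK293 FlpIn-TREx cells, stable M3R, doxycycline-inducible RGS4 / Probe or stimulus: carbachol, ECmax concentration / Times: overnight RGS4 induction, 30 min dye load 37 °C, 20 min compound RT / Signal: kinetic calcium fluorescence imaging with Fluo4-AM dye, 2 µM / Measure: Agonist-evoked peak-minus-minimum fluorescence over baseline, integrated ratio, B score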
RGS4 block: inhibitors of human RGS4; P49798; HEK293 M3R/RGS4 inducible, Fluo-4 calcium flux; active compounds read high; triggered by carbachol at its EC20; B-score at 10 µM; 0.45% of 310,000 active;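 active = B-score, a plate-corrected calcium signal, over three deviations above library mean, with baseline fluorescence within five deviations of library mean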;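 note: RGS4 expression induced by doxycycline in cells with stable M3 receptor; B-score is computed from the integrated fluorescence ratio over baseline after carbachol; higher B-score means a larger calcium signal and so more RGS4 inhibition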
Target sequence (P49798 whole entry, looked up): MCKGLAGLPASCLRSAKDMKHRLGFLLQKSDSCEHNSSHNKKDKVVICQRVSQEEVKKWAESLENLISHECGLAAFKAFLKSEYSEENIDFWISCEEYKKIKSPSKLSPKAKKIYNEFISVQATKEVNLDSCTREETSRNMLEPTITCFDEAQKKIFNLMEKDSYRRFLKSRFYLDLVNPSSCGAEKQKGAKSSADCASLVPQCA
MrgX1 antagonist: blocks BAM8-22 activation of human MrgX1 receptor | MRGX1-HEK293 calcium flux, Fluo-4, BAM8-22 antagonism; active compounds read low | 1.3% of 310,000 active | B-score at 10 µM;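 active = calcium-response B-score plate-corrected more than 3 library SD below zero, starting fluorescence within 5 deviations, no agonist response on first addition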;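 note: peak minus trough fluorescence over baseline after final BAM8-22 challenge near maximal dose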
Target sequence (Q96LB2 whole entry, looked up): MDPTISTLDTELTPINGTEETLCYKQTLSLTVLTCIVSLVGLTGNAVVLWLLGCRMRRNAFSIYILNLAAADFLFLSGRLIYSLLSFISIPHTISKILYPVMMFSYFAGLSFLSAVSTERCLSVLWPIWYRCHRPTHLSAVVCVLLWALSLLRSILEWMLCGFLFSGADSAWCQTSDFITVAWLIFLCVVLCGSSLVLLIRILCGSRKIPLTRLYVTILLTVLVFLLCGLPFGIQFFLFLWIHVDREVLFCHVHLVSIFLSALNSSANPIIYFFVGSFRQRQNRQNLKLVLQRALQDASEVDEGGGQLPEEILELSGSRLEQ
MrgX1 agonist: human MrgX1 receptor agonism, primary screen | Q96LB2 | MrgX1-HEK293 cells, Fluo-4 calcium fluorescence, agonist mode; active compounds read high | B-score at 10 µM | 0.44% of 310,000 active;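 active = calcium response B-score plate-corrected fluorescence ratio at least 3 library SD, with starting fluorescence B-score inside 5 SD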
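Test system: HEK293 cells stably expressing human MrgX1 receptor; Input: fifteen thousand cells per well; Dosing: compound delivered in addition one of three; Schedule: overnight seeding, then 1 h dark dye loading; Technique: Fluo-4 NW calcium fluorescence; Measure: B-scored fluorescence response ratio; Controls: positive and negative controls per plate.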
MrgX1 allo act: human MrgX1 positive allosteric modulation, primary screen. Q96LB2. MrgX1-HEK293, Fluo-4 calcium flux, FDSS; active compounds read high. B-score at 10 µM. 0.63% of 310,000 active. AID 588675;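 active = plate-corrected calcium response at least 3 library SD above typical, normal starting fluorescence, not activating the receptor alone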;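 note: compound read alongside a low EC10 to EC30 dose of BAM8-22 agonist; peak minus trough fluorescence over baseline measured at the second addition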
* = called active by the depositor; i = inactive; nt = no result given.

SMILES | RGS4 pot | RGS4 block | MrgX1 antagonist | MrgX1 agonist | MrgX1 allo act
CC(=O)C(/C=N/c1cc(-c2ccc(C)cc2)nn1-c1ccccc1)=C(\C)O | i | i | i | i | i
Cc1ccc(NC(=O)CCC(=O)NNC(=O)NC2CCCCC2)c(C)c1 | i | i | i | i | i
Cc1ccc(S(=O)(=O)NNC(=O)c2cccc(O)c2)cc1 | i | i | -6.53* | i | i
Cc1ccc(C2C3C(=O)N(c4ccc(C)cc4)C(=O)C3N3CCCN23)cc1 (stereo not drawn) | i | i | i | i | i
CCOC(=O)C1(CCOc2ccccc2)CCN(Cc2ccc(COC)o2)CC1 | i | i | i | 32.5* | i
CCc1cccc(NC(=O)CCc2nc(-c3cccs3)no2)c1 | i | i | i | i | i
CCn1c(CC(=O)Nc2ccccc2)n[nH]c1=S | i | i | i | i | i
COc1ccc([C@@H]2[C@@H](C(=O)C(C)(C)C)N3N=Cc4ccccc4[C@@H]3C23C(=O)OC(C)(C)OC3=O)cc1OC | -7.17* | i | i | i | i
COC(=O)c1cccc(NC(=S)N2CCN(c3ccccc3F)CC2)c1 | i | i | i | i | i
O=C(Nc1ccc(O)cc1)c1ccc2c(c1)C(=O)N(N1C(=O)c3ccccc3C1=O)C2=O | i | i | -5.75* | i | i
COc1ccc(/C=C/C(=O)C2C(=O)C=C(C)OC2=O)cc1O (stereo not drawn) | i | i | -4.67* | i | i
CCOC(=O)C1=C(C)NC(=O)NC1c1ccc(-c2ccc(Cl)cc2)o1 (stereo not drawn) | i | i | i | i | i
CCOC(=O)c1cccc(N/C=C/C(=O)c2ccc(OC)c(OC)c2)c1 | -8.3* | i | i | i | i
COc1ccccc1Nc1nnc(SCc2nnc(-c3cc(OC)c(OC)c(OC)c3)o2)s1 | i | i | i | i | 7.1*
COc1ccc(C2=CC(=O)CC(c3ccc(F)cc3)C2)cn1 (stereo not drawn) | i | i | i | i | 10.5*
COC(=O)c1ccccc1SC(CC(=O)c1ccccc1)c1ccc(F)cc1 (stereo not drawn) | -7.13* | i | i | i | i
CCCCn1c(N)c(N(CCOC)C(=O)c2ccc3c(c2)C(=O)N(c2cc(C)ccc2C)C3=O)c(=O)[nH]c1=O | i | i | i | i | 11.9*
O=C(CC1NC(=O)NC1=O)Nc1ccc(Cl)cc1 (stereo not drawn) | i | i | i | i | i
CN1C(=O)CS/C1=N\NC(=O)COc1cccc2cccnc12 | i | i | i | i | i
CCOC(=O)C1=C(CS(=O)(=O)c2ccc(C)cc2)NC(=O)NC1c1ccc(O)c(OC)c1 (stereo not drawn) | i | i | i | i | i
Cc1ccccc1CN(CC(=O)Nc1cccc([N+](=O)[O-])c1)S(=O)(=O)c1ccc(Cl)cc1 | -7.25* | i | i | i | i
O=C1Nc2ccccc2C1=Nc1ccc(Cl)cc1 | i | i | i | i | i
O=C(Nc1ccc(CN2CCOCC2)cc1)c1ccc(Cl)cc1 | i | i | i | i | i
CCOc1ccc(C2=C/C(=C/c3cccnc3)C(=O)O2)cc1 | i | i | i | i | 27.6*
COc1ccc(OC)c(S(=O)(=O)Nc2cc3c(cc2N2CCCC2)n(C)c(=O)c(=O)n3C)c1 | i | i | i | i | i
SMILES | RGS4 pot | RGS4 block | MrgX1 antagonist | MrgX1 agonist | MrgX1 allo act
CCN1CCN(C(=O)c2cccc(OC3CCN(S(C)(=O)=O)CC3)c2)[C@@H](C)C1=O | i | i | i | i | i
Cc1cc(O)c2c(c1)C(=O)c1cc(O)cc(O)c1C2=O | i | i | i | i | i
COc1ccc(OCC(=O)Nc2ccccc2N2CCCCC2)cc1 | i | i | i | i | 14.6*
CN(C)N1C(N)=C(C#N)C(c2cccnc2)C2=C1CC(C)(C)CC2=O (stereo not drawn) | i | i | -4.84* | i | i
NC(=O)c1ccc[n+]([C@H]2O[C@@H](COP(=O)([O-])OP(=O)(O)OC[C@H]3O[C@@H](n4cnc5c(N)ncnc54)[C@H](O)[C@@H]3O)[C@H](O)[C@@H]2O)c1 | nt | nt | i | 33.7* | i
Cc1nn(CC(=O)N2CCN(Cc3ccccc3)CC2)c(=O)c2ccccc12 | i | i | i | i | 6.86*
CCCCCCN1C=CC=C/C1=C/C=C(C#N)C#N | i | i | -8.12* | i | i
Cc1cccc(N(C(=O)c2snc(C(N)=O)c2N)C(C(=O)NCC2CCCO2)c2cccs2)c1 (stereo not drawn) | i | i | -4.73* | i | i
COc1ccc(C(=O)NCC(=O)N2CCCCC2)cc1OC | i | i | i | i | i
CC1(C)Cc2c(cnn2-c2ccc(F)cc2)C(NC(=O)CCCN2CCCCC2=O)C1 (stereo not drawn) | i | i | i | i | i
COc1cccc2cc(-c3cn4cccc(C)c4n3)c(=O)oc12 | i | i | i | 38.3* | i
COc1ccc(C(=O)Nc2cc(C(C)=O)c(/C=C/N(C)C)oc2=O)cc1 | i | i | -5.28* | i | i
CCCCCc1cc(=O)oc2c(C(CCN3CCCCC3)c3ccc(OC)cc3)c(OC)cc(OC)c12 (stereo not drawn) | i | i | i | i | i
COc1ccc(CCNC(=O)[C@@H](NC(=O)N2CC(=O)Nc3ccccc32)C(C)C)cc1OC | i | i | i | i | i
O=C1OCCN1C(=O)[C@H]1[C@H](c2ccc(F)cc2)C(c2ccc(F)cc2)=NN1c1ccc(Br)cc1 | -9.23* | i | i | i | i
CCOC(=O)N1CCN(c2nc(-c3cccs3)nc3ccccc23)CC1 | -7.27* | i | i | i | i
Cc1nnc2sc(SCc3ccc(Cl)cc3)nn2c1=O | i | i | -6.62* | i | i
C[C@H]1CN=C2N(CCNC(=O)CCC3CCCCC3)[C@H](Cc3ccc(O)cc3)CN21 | i | i | i | i | i
COc1ccccc1N(CC(=O)NCC1CCCO1)C(=O)CNS(=O)(=O)c1ccc(Cl)cc1 (stereo not drawn) | i | i | i | i | i
CC(C)(C)c1ccc(C(=O)NCC(=O)N2CCC3(CC2)NCCc2[nH]cnc23)cc1 | i | i | i | i | i
COC(=O)Cn1c(=NC(=O)c2nc3ccccc3s2)sc2cc(S(C)(=O)=O)ccc21 | i | i | -5.24* | i | i
O=C(CC1Sc2ccccc2NC1=O)Nc1cccnc1 (stereo not drawn) | i | i | i | i | i
COCC1CCN(C(=O)CC2C(=O)NCCN2Cc2cccc(Oc3ccccc3)c2)CC1 (stereo not drawn) | i | i | i | i | i
CO/N=C/C(=N\Nc1cc(OC)cc(OC)c1)C(=O)c1ccccc1 | i | i | -5.42* | i | i
O=C(Nc1cccc(Cl)c1)C1C2CCC3C(CCC21)C3(Cl)Cl (stereo not drawn) | -7.49* | i | i | i | i
